Reference: ChEMBL document CHEMBL4393737, “Synthesis of quinoline derivatives as diabetic II inhibitors and molecular docking studies” (Bioorg Med Chem, 2019)

Columns and labels:
[1] = Inhibition of Saccharomyces cerevisiae alpha-glucosidase using para-nitrophenyl-alpha-D-glucopyranoside as substrate preincubated for 5 mins followed by substrate addition and measured after 5 mins
Procedure, shortened: (§1)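 Baker's yeast α-glucosidase (EC 3.2.1.20) in 100 mM phosphate buffer, pH 6.8. Compounds came from 5 mg/mL DMSO stocks and were incubated with enzyme for 5 min. p-Nitrophenyl-α-D-glucopyranoside (5 mM solution) was then added and incubated for 5 min, and absorbance read at 405 nm. Blanks with buffer in place of substrate gave background; acarbose served as positive control.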

[2] = test system: Saccharomyces cerevisiae; assay: Inhibition of Saccharomyces cerevisiae alpha-glucosidase using para-nitrophenyl-alpha-D-glucopyranoside as substrate preincubated for 5 mins followed by substrate addition and measured after 5 mins relative to control; parameters: concentration or dose not given beside the values; procedure, shortened: as §1

Work on `O=C(N/N=C\c1ccccc1[N+](=O)[O-])c1ccc2ncccc2c1` yielded an IC50 ([1]; read-out: IC50) of 37.6 µM.

In the case of `O=C(N/N=C\c1ccncc1)c1ccc2ncccc2c1`, the inhibition [2] is reported as < 50% and the IC50 [1] is reported as “Not Active”.

For `COc1ccc(/C=N\NC(=O)c2ccc3ncccc3c2)cc1`, the inhibition [2] was < 50% and the IC50 [1] was “Not Active”.

`O=C(N/N=C\c1ccc(O)cc1)c1ccc2ncccc2c1` gave an IC50 ([1]; read-out: IC50) of 23.5 µM.

Work on `COc1ccc(/C=N\NC(=O)c2ccc3ncccc3c2)cc1O` yielded an IC50 ([1]; read-out: IC50) of 14.4 µM.

For `O=C(N/N=C\c1ccc(O)cc1O)c1ccc2ncccc2c1`, the IC50 ([1]; read-out: IC50) was 14.1 µM.

In the case of `O=C(N/N=C\c1ccccc1F)c1ccc2ncccc2c1`, the IC50 ([1]; read-out: IC50) is reported as 7.4 µM.

With `O=C(N/N=C\c1ccc([N+](=O)[O-])cc1)c1ccc2ncccc2c1` the inhibition [2] was < 50% and the IC50 [1] was “Not Active”.

`O=C(N/N=C\c1ccccc1O)c1ccc2ncccc2c1` gave an IC50 ([1]; read-out: IC50) of 13.2 µM.

`COc1ccc(O)c(/C=N\NC(=O)c2ccc3ncccc3c2)c1` showed an IC50 ([1]; read-out: IC50) of 18.4 µM.

Work on `O=C(N/N=C\c1cccc(O)c1O)c1ccc2ncccc2c1` yielded an IC50 ([1]; read-out: IC50) of 9.4 µM.

With `Cc1cccc(C)c1/C=N\NC(=O)c1ccc2ncccc2c1` the inhibition [2] was < 50% and the IC50 [1] was “Not Active”.

In the case of `O=C(N/N=C\c1cccc(F)c1)c1ccc2ncccc2c1`, the IC50 ([1]; read-out: IC50) is reported as 48.2 µM.

In the case of `O=C(N/N=C\c1ccc(O)c(O)c1)c1ccc2ncccc2c1`, the IC50 ([1]; read-out: IC50) is reported as 6.2 µM.

Work on `O=C(N/N=C\c1cccs1)c1ccc2ncccc2c1` yielded an IC50 ([1]; read-out: IC50) of 35.7 µM.

With `O=C(N/N=C\c1cccc([N+](=O)[O-])c1)c1ccc2ncccc2c1` the inhibition [2] was < 50% and the IC50 [1] was “Not Active”.

Compound `O=C(N/N=C\c1ccc(F)cc1)c1ccc2ncccc2c1` has an IC50 ([1]; read-out: IC50) of 28.9 µM.

In the case of `O=C(N/N=C\c1cccc(O)c1)c1ccc2ncccc2c1`, the IC50 ([1]; read-out: IC50) is reported as 48.5 µM.

With `O=C(N/N=C\c1cccnc1)c1ccc2ncccc2c1` the inhibition [2] was < 50% and the IC50 [1] was “Not Active”.

In the case of `O=C(N/N=C\c1cc(O)ccc1O)c1ccc2ncccc2c1`, the IC50 ([1]; read-out: IC50) is reported as 12.4 µM.

For `COc1ccc(/C=N\NC(=O)c2ccc3ncccc3c2)c(O)c1`, the IC50 ([1]; read-out: IC50) was 21.6 µM.

For `COc1ccc(/C=N\NC(=O)c2ccc3ncccc3c2)cc1OC`, the inhibition [2] was < 50% and the IC50 [1] was “Not Active”.

With `COc1cccc(/C=N\NC(=O)c2ccc3ncccc3c2)c1` the inhibition [2] was < 50% and the IC50 [1] was “Not Active”.

With `O=C(N/N=C\c1ccccn1)c1ccc2ncccc2c1` the IC50 ([1]; read-out: IC50) was 38.4 µM.

`O=C(N/N=C\c1ccco1)c1ccc2ncccc2c1` gave an IC50 ([1]; read-out: IC50) of 28.6 µM.
